# Measurements published in ChEMBL document CHEMBL1165965, “Synthesis and structure-activity relationships of 1,2,3,4-tetrahydropyrido[2,3-b]pyrazines as potent and selective inhibitors of the anaplastic lymphoma kinase” (Bioorg Med Chem, 2010).
# Tests used:
# [1] = target: Tyrosine-protein kinase FRK (Homo sapiens) (UniProt P42685); test: Inhibition of FRK at 1 uM
# Method in brief: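 Single-concentration screen on the Ambit KINOMEscan platform, run against a panel of 250–400 kinases. Per-kinase inhibition was also summarized as S(90), the fraction of kinases inhibited by more than 90%.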
# [2] = target: Ribosomal protein S6 kinase alpha-5 (Homo sapiens) (UniProt O75582); test: Inhibition of RPS6KA5 N-terminal domain1 at 1 uM
# [3] = target: Serine/threonine-protein kinase PLK2 (Homo sapiens) (UniProt Q9NYY3); test: Inhibition of PLK2 at 1 uM
# [4] = target: T1, Serine/threonine-protein kinase tousled-like 1 (Homo sapiens) (UniProt Q9UKI8); test: Inhibition of TLK1 at 1 uM
# T1 sequence (whole entry): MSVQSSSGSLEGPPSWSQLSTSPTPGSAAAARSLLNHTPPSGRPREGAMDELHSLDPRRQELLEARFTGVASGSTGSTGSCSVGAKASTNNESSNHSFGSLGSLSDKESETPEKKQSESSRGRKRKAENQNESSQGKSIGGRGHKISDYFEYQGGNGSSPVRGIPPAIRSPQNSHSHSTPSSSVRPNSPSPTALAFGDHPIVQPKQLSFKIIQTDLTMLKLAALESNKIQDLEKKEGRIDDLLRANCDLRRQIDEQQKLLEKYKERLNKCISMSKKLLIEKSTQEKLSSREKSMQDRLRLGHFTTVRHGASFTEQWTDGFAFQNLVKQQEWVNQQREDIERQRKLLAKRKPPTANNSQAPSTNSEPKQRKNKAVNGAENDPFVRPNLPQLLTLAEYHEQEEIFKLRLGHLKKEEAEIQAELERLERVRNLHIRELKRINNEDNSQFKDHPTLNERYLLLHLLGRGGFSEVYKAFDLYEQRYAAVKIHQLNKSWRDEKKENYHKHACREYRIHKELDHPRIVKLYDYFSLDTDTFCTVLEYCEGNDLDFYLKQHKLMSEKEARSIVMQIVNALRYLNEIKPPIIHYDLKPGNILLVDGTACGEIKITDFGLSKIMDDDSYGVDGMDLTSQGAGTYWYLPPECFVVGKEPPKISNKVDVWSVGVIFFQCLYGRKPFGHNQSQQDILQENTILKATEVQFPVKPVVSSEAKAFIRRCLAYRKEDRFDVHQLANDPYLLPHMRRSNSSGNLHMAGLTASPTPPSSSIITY
# [5] = target: T2, Receptor-interacting serine/threonine-protein kinase 1 (Homo sapiens) (UniProt Q13546); test: Inhibition of RIPK1 at 1 uM
# T2 sequence (whole entry): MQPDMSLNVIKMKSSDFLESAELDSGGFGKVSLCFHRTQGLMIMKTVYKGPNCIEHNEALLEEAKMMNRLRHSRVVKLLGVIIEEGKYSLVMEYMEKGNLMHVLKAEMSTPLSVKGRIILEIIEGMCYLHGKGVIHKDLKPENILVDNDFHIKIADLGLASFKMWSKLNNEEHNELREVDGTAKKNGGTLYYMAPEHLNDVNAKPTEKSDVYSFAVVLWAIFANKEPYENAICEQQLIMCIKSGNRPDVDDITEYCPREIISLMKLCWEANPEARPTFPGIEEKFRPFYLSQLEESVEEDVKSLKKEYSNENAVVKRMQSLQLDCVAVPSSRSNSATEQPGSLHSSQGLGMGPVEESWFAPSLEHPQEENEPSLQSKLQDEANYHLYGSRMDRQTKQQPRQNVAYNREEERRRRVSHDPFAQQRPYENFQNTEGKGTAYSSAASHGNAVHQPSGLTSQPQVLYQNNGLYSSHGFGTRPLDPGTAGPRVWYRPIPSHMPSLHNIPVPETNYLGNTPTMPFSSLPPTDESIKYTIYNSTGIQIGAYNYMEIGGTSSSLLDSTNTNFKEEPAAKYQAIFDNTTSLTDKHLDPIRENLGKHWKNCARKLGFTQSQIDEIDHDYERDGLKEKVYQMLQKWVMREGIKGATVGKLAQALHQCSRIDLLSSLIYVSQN
# [6] = target: T3, Ephrin type-A receptor 6 (Homo sapiens) (UniProt Q9UF33); test: Inhibition of EPHA6 at 1 uM
# T3 sequence (whole entry): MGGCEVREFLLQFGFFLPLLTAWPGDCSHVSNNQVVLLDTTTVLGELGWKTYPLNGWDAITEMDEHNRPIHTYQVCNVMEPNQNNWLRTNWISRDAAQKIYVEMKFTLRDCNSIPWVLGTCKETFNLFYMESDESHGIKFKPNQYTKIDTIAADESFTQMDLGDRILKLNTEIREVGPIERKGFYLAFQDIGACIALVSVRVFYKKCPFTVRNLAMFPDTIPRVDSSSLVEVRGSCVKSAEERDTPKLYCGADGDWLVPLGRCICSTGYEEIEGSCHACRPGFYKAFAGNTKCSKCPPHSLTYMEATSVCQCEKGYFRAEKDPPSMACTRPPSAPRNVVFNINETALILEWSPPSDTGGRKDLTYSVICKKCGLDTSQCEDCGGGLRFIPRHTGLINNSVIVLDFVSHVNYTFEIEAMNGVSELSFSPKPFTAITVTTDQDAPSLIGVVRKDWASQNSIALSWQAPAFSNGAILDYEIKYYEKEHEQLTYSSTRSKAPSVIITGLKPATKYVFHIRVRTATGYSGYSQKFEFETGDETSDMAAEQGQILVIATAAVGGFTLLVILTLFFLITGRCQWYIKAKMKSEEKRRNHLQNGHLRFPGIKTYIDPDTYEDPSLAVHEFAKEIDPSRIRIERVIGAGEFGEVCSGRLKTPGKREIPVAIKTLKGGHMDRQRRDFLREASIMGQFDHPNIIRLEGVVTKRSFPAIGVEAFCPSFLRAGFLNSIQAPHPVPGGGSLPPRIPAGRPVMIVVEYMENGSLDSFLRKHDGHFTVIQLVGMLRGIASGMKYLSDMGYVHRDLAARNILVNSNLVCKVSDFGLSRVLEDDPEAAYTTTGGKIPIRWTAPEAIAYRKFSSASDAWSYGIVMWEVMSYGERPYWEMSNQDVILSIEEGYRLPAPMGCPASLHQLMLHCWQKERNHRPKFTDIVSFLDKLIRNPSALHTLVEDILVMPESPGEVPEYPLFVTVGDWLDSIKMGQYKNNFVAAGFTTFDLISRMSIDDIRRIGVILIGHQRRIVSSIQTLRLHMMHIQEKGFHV
# Method in brief: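 Single-concentration screen using Ambit Bioscience KINOMEscan technology across a panel of 250–400 kinases. Per-kinase inhibition from this screen was summarized as S(90), the fraction of kinases inhibited by more than 90%.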
# Chain of Tyrosine-protein kinase FRK (Homo sapiens) (P42685 whole entry): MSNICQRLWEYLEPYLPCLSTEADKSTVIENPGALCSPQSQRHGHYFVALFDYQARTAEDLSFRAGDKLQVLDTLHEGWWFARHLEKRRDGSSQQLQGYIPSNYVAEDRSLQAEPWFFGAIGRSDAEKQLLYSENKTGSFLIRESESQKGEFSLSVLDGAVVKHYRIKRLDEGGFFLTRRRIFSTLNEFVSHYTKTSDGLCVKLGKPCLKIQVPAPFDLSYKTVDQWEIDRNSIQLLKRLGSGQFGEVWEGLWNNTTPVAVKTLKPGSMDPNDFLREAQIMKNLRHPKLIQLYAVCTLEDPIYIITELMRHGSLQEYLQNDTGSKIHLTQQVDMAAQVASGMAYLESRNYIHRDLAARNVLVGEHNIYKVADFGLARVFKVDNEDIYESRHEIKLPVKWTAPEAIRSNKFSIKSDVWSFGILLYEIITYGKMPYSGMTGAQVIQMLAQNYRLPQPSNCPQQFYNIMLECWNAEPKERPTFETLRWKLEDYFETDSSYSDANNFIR
# Chain of Serine/threonine-protein kinase PLK2 (Homo sapiens) (Q9NYY3 whole entry, looked up): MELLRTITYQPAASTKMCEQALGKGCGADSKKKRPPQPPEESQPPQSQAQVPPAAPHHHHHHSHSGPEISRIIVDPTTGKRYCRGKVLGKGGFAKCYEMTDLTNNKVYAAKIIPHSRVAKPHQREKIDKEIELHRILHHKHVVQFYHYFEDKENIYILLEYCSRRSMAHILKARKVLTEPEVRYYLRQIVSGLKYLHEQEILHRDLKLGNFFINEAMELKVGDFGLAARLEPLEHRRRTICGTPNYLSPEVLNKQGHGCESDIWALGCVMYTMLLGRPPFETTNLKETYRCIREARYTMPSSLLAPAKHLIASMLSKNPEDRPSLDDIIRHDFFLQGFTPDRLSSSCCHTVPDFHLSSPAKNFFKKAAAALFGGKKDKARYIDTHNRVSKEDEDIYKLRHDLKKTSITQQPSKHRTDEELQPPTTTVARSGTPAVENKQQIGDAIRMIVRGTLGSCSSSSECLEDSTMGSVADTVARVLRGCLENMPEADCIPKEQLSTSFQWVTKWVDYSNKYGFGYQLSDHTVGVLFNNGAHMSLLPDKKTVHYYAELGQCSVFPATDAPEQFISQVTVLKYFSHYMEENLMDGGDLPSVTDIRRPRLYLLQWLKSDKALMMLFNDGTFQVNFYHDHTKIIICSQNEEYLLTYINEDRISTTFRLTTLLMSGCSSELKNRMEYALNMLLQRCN
# Chain of Ribosomal protein S6 kinase alpha-5 (Homo sapiens) (O75582 whole entry, looked up, the tested form may be a part): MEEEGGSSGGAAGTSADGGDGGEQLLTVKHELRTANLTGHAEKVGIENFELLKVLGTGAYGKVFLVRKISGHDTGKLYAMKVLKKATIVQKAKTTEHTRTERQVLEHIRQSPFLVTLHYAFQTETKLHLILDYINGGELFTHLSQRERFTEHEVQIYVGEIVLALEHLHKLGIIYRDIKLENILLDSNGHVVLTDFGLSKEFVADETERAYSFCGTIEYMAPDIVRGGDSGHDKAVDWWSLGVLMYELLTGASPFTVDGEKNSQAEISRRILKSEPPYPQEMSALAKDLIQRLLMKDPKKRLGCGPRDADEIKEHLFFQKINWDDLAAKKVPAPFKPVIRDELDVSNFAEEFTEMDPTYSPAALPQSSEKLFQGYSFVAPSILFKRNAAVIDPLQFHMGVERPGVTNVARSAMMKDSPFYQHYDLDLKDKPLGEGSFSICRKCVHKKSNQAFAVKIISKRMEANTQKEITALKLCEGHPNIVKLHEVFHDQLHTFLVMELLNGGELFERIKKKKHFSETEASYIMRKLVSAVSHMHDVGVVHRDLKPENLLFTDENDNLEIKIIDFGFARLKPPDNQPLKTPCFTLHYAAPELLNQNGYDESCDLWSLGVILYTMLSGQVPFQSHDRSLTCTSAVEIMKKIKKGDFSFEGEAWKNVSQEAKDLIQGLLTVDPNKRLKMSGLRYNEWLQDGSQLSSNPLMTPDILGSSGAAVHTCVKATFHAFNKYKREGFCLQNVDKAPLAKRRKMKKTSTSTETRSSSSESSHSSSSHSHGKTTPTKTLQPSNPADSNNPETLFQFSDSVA
Structure (SMILES),inhibition [1],inhibition [2],inhibition [3],inhibition [4],inhibition [5],inhibition [6]
CN1CCN(c2ccc(-c3cnc4c(c3)N(Cc3cc(F)ccc3F)CCN4)cn2)CC1,< 50%,< 50%,< 50%,< 50%,< 50%,< 50%
CC(=O)N1CCN(c2cc(-c3cnc4c(c3)N(Cc3cc(Cl)ccc3C(F)(F)F)CCN4)ccn2)CC1,< 50%,< 50%,82%,< 50%,< 50%,< 50%
CN1CCN(c2ccc(-c3cnc4c(c3)N(Cc3c(F)ccc(F)c3Cl)CCN4)cn2)CC1,66%,< 50%,< 50%,< 50%,< 50%,< 50%
FC(F)(F)c1ccc(Cl)cc1CN1CCNc2ncc(-c3ccnc(N4CCNCC4)c3)cc21,< 50%,< 50%,< 50%,< 50%,< 50%,< 50%
CN1CCN(c2ccc(-c3cnc4c(c3)N(Cc3cc(Cl)ccc3Cl)CCN4)cn2)CC1,< 50%,< 50%,< 50%,< 50%,< 50%,< 50%
O=C(c1ccc(-c2cnc3c(c2)N(Cc2cc(Cl)ccc2C(F)(F)F)CCN3)cc1)N1CCC(N2CCCC2)CC1,< 50%,< 50%,–,< 50%,< 50%,< 50%
O=C(O)c1ccc(-c2cnc3c(c2)N(Cc2cc(Cl)ccc2C(F)(F)F)CCN3)cc1,< 50%,< 50%,–,< 50%,< 50%,< 50%
CN1CCN(c2ccc(-c3cnc4c(c3)N(Cc3cc(Cl)ccc3C(F)(F)F)CCN4)cn2)CC1,< 50%,< 50%,< 50%,< 50%,< 50%,< 50%
O=C(c1ccc(-c2cnc3c(c2)N(Cc2cc(Cl)ccc2C(F)(F)F)CCN3)cc1)N1CCCCC1,< 50%,< 50%,–,< 50%,< 50%,< 50%
COC1CCN(C(=O)c2ccc(-c3cnc4c(c3)N(Cc3cc(Cl)ccc3C(F)(F)F)CCN4)cc2)CC1,< 50%,< 50%,–,< 50%,< 50%,< 50%
